MrgX1 allo act: allosterically activates human MrgX1 receptor signaling; B-score at 10 µM; Q96LB2; MrgX1-HEK293, Fluo-4 calcium flux, FDSS; hits give high values; 310,000 tested, 0.63% active;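 active means plate-corrected calcium response at least 3 library SD above typical, normal starting fluorescence, not activating the receptor alone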;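 further: compound read alongside a low EC10 to EC30 dose of BAM8-22 agonist; peak minus trough fluorescence over baseline measured at the second addition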
Target sequence (Q96LB2 whole entry, looked up): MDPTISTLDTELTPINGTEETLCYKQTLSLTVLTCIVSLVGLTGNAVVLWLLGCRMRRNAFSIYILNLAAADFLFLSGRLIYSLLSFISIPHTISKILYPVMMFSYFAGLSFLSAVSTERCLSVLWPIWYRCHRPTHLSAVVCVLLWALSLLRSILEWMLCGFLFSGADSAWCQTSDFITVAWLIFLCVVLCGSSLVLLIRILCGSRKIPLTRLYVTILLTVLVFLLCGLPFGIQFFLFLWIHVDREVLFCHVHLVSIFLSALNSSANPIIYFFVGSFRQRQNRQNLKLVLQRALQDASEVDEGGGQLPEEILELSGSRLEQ
MrgX1 agonist: agonists of human MrgX1 receptor; Q96LB2; MrgX1-HEK293 cells, Fluo-4 calcium fluorescence, agonist mode; hits give high values; B-score at 10 µM; 310,000 tested, 0.44% active; AID 588627;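 active means calcium response B-score plate-corrected fluorescence ratio at least 3 library SD, with starting fluorescence B-score inside 5 SD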
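System: HEK293 cells stably expressing human MrgX1 receptor; Dosing: test compound in the initial addition of three; Schedule: overnight plating, then 30 min 37 °C plus 30 min room-temperature dye loading; Detection: kinetic calcium dye fluorescence, Fluo-4 NW; Controls: per-plate positive and negative controls for Z′ factor.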
MrgX1 antag: blocks BAM8-22 activation of human MrgX1 receptor; Q96LB2; MRGX1-HEK293 calcium flux, Fluo-4, BAM8-22 antagonism; hits give low values; B-score at 10 µM; 310,000 tested, 1.3% active; AID 588676;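 active means calcium-response B-score plate-corrected more than 3 library SD below zero, starting fluorescence within 5 deviations, no agonist response on first addition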;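 further: peak minus trough fluorescence over baseline after final BAM8-22 challenge near maximal dose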
RGS4 act: potentiators or activators of RGS4. HEK293 M3R/inducible RGS4, carbachol calcium flux Fluo4; hits give low values. 310,000 tested, 0.92% active. B-score at 10 µM;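 active means B-score of the integrated calcium signal more than 4 SD below the library mean, with starting fluorescence not abnormally high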;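 further: negative B-score means reduced calcium response which marks RGS4 activation or potentiation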
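Also added: carbachol at ECmax as muscarinic agonist stimulus; Assay system: HEK293 cells with stable M3R and inducible RGS4; Timing: overnight RGS4 induction, 30 min dye load 37 °C, 20 min compound RT; Measured by: Fluo4-AM (2 µM) calcium-flux fluorescence, kinetic read.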
RGS4 inh: inhibitors of human RGS4; 310,000 tested, 0.45% active; P49798; B-score at 10 µM; HEK293 M3R/RGS4 inducible, Fluo-4 calcium flux; hits give high values; triggered by carbachol at its EC20;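 active means B-score, a plate-corrected calcium signal, over three deviations above library mean, with baseline fluorescence within five deviations of library mean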;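 further: RGS4 expression induced by doxycycline in cells with stable M3 receptor; B-score is computed from the integrated fluorescence ratio over baseline after carbachol; higher B-score means a larger calcium signal and so more RGS4 inhibition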
Target sequence (P49798 whole entry, looked up): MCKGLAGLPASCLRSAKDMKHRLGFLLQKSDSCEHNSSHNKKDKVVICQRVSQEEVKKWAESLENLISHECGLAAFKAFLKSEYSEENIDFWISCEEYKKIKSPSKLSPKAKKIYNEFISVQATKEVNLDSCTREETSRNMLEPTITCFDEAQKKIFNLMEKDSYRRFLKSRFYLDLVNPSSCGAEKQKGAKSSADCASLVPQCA
Starred values were filed as active, the others as inactive. Hits are enriched below; roughly 3.5% of the tested compounds scored in any of these assays.

Screening Cc1cccc(NC(=O)CN2C(=O)S/C(=C\C(=O)Nc3ccc(Cl)cc3)C2=O)c1 returned MrgX1 allo act inactive, MrgX1 agonist inactive, MrgX1 antag -5.74*, RGS4 act inactive and RGS4 inh inactive.
CC1CCCCN1C(=O)CSc1nc(C2CC2)nc2c1cnn2-c1ccccc1 (stereo not drawn) was read as MrgX1 allo act inactive, MrgX1 agonist inactive, MrgX1 antag inactive, RGS4 act -6.96* and RGS4 inh inactive.
Screening CCc1ccc(C2C(C#N)=C(N)C(C#N)(C#N)C3=CCC(C(C)(C)C)CC32)cc1 (stereo not drawn) returned MrgX1 allo act inactive, MrgX1 agonist inactive, MrgX1 antag -5.82*, RGS4 act inactive and RGS4 inh inactive.
Screening CC1CCCC(C)N1/N=C/c1ccc(C#N)cc1 (stereo not drawn) returned MrgX1 allo act 8.41*, MrgX1 agonist inactive, MrgX1 antag inactive, RGS4 act inactive and RGS4 inh inactive.
Clc1ccc(OCc2nnc(SCc3nnc(-c4ccccc4)o3)o2)c(Cl)c1 was read as MrgX1 allo act inactive, MrgX1 agonist inactive, MrgX1 antag inactive, RGS4 act -9.66* and RGS4 inh inactive.
Screening COc1ccc(N=c2oc3ccccc3cc2C(=O)Nc2ccccn2)cc1OC returned MrgX1 allo act inactive, MrgX1 agonist inactive, MrgX1 antag inactive, RGS4 act inactive and RGS4 inh inactive.
Screening COC(=O)c1[nH]c2cc(C)ccc2c1NC(=O)CN1CCCc2ccccc21 returned MrgX1 allo act inactive, MrgX1 agonist inactive, MrgX1 antag inactive, RGS4 act -7.31* and RGS4 inh inactive.
`Cn1c2ccccc2c2nnc(SCC(=O)Nc3cccc(O)c3)nc21` gave MrgX1 allo act inactive, MrgX1 agonist inactive, MrgX1 antag inactive, RGS4 act inactive and RGS4 inh inactive.
Screening O=C(O)COc1ccc(/C=C/c2nc3ccc([N+](=O)[O-])cc3s2)cc1 returned MrgX1 allo act inactive, MrgX1 agonist inactive, MrgX1 antag -4.78*, RGS4 act inactive and RGS4 inh inactive.
Screening CC(=O)NCCOC(=O)c1nn(Cc2ccccc2)c(=O)c2ccccc12 returned MrgX1 allo act inactive, MrgX1 agonist inactive, MrgX1 antag inactive, RGS4 act inactive and RGS4 inh inactive.
COC(=O)c1cccc(NC(=O)c2ccc3c(c2)C(=O)N(Cc2cccnc2)C3=O)c1 was read as MrgX1 allo act inactive, MrgX1 agonist inactive, MrgX1 antag inactive, RGS4 act inactive and RGS4 inh inactive.
`COc1ccc(-c2cc([C@H]3[C@@H]4C=CCC[C@@]4(C)C(=O)N3Cc3ccccc3)ccc2F)cc1` gave MrgX1 allo act inactive, MrgX1 agonist inactive, MrgX1 antag -5.41*, RGS4 act inactive and RGS4 inh inactive.
Screening O=[N+]([O-])c1ccc2oc(C(O)c3cccc(Cl)c3)cc2c1 (stereo not drawn) returned MrgX1 allo act 8.53*, MrgX1 agonist inactive, MrgX1 antag inactive, RGS4 act inactive and RGS4 inh inactive.
For CN(C)CCCNC(=O)/C(=C\C=C\c1ccccc1)NC(=O)c1ccc([N+](=O)[O-])cc1 the results were MrgX1 allo act inactive, MrgX1 agonist inactive, MrgX1 antag inactive, RGS4 act inactive and RGS4 inh inactive.
O=c1c2ccccc2nc(COc2ccccc2)n1/N=C/c1ccc(O)cc1O was read as MrgX1 allo act inactive, MrgX1 agonist inactive, MrgX1 antag inactive, RGS4 act -7.81* and RGS4 inh inactive.
COc1cccc(NC(=O)CN(C)C(=O)CCNC(=O)c2ccc(Br)cc2)c1 was read as MrgX1 allo act inactive, MrgX1 agonist inactive, MrgX1 antag -8.94*, RGS4 act inactive and RGS4 inh inactive.
For COc1cc(/C=C2\SC(=S)N(NS(=O)(=O)c3ccc(C)cc3)C2=O)cc(OC)c1OC the results were MrgX1 allo act inactive, MrgX1 agonist inactive, MrgX1 antag inactive, RGS4 act inactive and RGS4 inh inactive.
CC(C)Cc1cc(C(=O)N(C)C2CCCN(Cc3ccccc3F)C2)n(C)n1 (stereo not drawn) was read as MrgX1 allo act inactive, MrgX1 agonist inactive, MrgX1 antag inactive, RGS4 act inactive and RGS4 inh inactive.
Screening COc1ccc(CC(=O)Nc2cccc(-c3nnc(-c4ccco4)o3)c2)cc1 returned MrgX1 allo act inactive, MrgX1 agonist inactive, MrgX1 antag inactive, RGS4 act inactive and RGS4 inh inactive.
For CCC(C)(C(=O)NC1CCCCC1)N(C(=O)CNC(=O)c1ccccc1)c1c(C)n(C)n(-c2ccccc2)c1=O (stereo not drawn) the results were MrgX1 allo act inactive, MrgX1 agonist inactive, MrgX1 antag inactive, RGS4 act inactive and RGS4 inh inactive.
CCN(CC)CCNC(=O)c1ccc(NC(=O)/C=C/c2ccc3ccccc3n2)cc1 was read as MrgX1 allo act inactive, MrgX1 agonist inactive, MrgX1 antag -8.54*, RGS4 act inactive and RGS4 inh inactive.
Screening O=C(/C=C/c1cccs1)NC(=S)NNC(=O)c1ccccc1O returned MrgX1 allo act inactive, MrgX1 agonist 62.6*, MrgX1 antag inactive, RGS4 act inactive and RGS4 inh inactive.
Cc1oc(-c2cccc(Cl)c2)nc1CN1CCCC(C(=O)NC(C)c2ccc3c(c2)OCCO3)C1 (stereo not drawn) was read as MrgX1 allo act inactive, MrgX1 agonist inactive, MrgX1 antag inactive, RGS4 act -6.96* and RGS4 inh inactive.
`CC(C)(C)CC(=O)NC(=S)Nc1ccccc1[N+](=O)[O-]` gave MrgX1 allo act inactive, MrgX1 agonist inactive, MrgX1 antag -5.68*, RGS4 act inactive and RGS4 inh inactive.
Screening CCOC(=O)c1ccc(CC(=O)c2ccc(O)cc2O)o1 returned MrgX1 allo act inactive, MrgX1 agonist inactive, MrgX1 antag inactive, RGS4 act inactive and RGS4 inh inactive.
Screening COc1cc(C2NC(C(=O)O)Cc3c2[nH]c2ccccc32)cc(OC)c1OC (stereo not drawn) returned MrgX1 allo act inactive, MrgX1 agonist inactive, MrgX1 antag inactive, RGS4 act inactive and RGS4 inh inactive.
`CCCCCc1ccc(OCCCC[n+]2cccc(C)c2)c(CCCCC)c1` gave MrgX1 allo act inactive, MrgX1 agonist inactive, MrgX1 antag inactive, RGS4 act -8.71* and RGS4 inh inactive.
Cc1nn(-c2ccc(Cl)cc2)c(Cl)c1/C=N/NC(=O)c1ccc(NS(=O)(=O)c2cccs2)cc1 was read as MrgX1 allo act 13.1*, MrgX1 agonist inactive, MrgX1 antag inactive, RGS4 act inactive and RGS4 inh inactive.
Screening COc1cccc(C(=O)N2CCC(n3nccc3NC(=O)C(OC)c3ccccc3)CC2)c1 (stereo not drawn) returned MrgX1 allo act inactive, MrgX1 agonist inactive, MrgX1 antag inactive, RGS4 act inactive and RGS4 inh inactive.
Screening COc1ccccc1C(=O)N1CCN(C(=O)c2oc3ccc(C)cc3c2C)CC1 returned MrgX1 allo act inactive, MrgX1 agonist inactive, MrgX1 antag inactive, RGS4 act inactive and RGS4 inh inactive.

Source: PubChem BioAssay
